According to ChEMBL document CHEMBL1287780, “Discovery of 1H-benzo[d][1,2,3]triazol-1-yl 3,4,5-trimethoxybenzoate as a potential antiproliferative agent by inhibiting histone deacetylase” (Bioorg Med Chem, 2010):

What was measured:
[1] = system: MKN-45; test: Antiproliferative activity against human MKN45 cells after 72 hrs by methylene blue staining; assay type: functional, cell-based; conditions: MKN-45, 72 h
Outline: (§1)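 Log-phase cells kept in RPMI-1640 with 5% fetal bovine serum, seeded at 5000 cells/mL/well, then exposed to a range of drug concentrations for 72 h. Growth read by methylene blue dye assay. IC50, the concentration giving 50% growth inhibition relative to untreated control, derived graphically. Doxorubicin served as positive control.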

[2] = system: KB; test: Antiproliferative activity against human KB cells after 72 hrs by methylene blue staining; assay type: functional, cell-based; outline: as §1
[3] = system: NCI-H460; test: Antiproliferative activity against human H460 cells after 72 hrs by methylene blue staining; assay type: functional, cell-based; conditions: NCI-H460, 72 h; outline: as §1
[4] = target: Histone deacetylase; test: Inhibition of human HDAC after 30 mins; assay type: protein assay

Row | SMILES | IC50 [1] | IC50 [2] | IC50 [3] | IC50 [4]
1 | O=C(On1nnc2ccccc21)c1ccccc1 | 97 nM | 104 nM | 195 nM | 
2 | O=C(On1nnc2ccccc21)c1ccc(O)cc1 | 49 nM | 88 nM | 98 nM | 
3 | O=C(On1nnc2ccccc21)c1cc(O)cc(O)c1 | 28 nM | 67 nM | 52 nM | 
4 | COc1ccc(C(=O)On2nnc3ccccc32)cc1 | 39 nM | 43 nM | 52 nM | 73100 nM
5 | COc1ccc2nnn(OC(=O)c3ccccc3)c2c1 | 206 nM | 209 nM | 295 nM | 
6 | O=C(c1ccccc1)n1nnc2ccccc21 | 668 nM | 666 nM | 750 nM | 
7 | O=C(c1ccc(O)cc1)n1nnc2ccccc21 | 385 nM | 577 nM | 662 nM | 
8 | O=C(c1cc(O)cc(O)c1)n1nnc2ccccc21 | 521 nM | 575 nM | 559 nM | 
9 | O=C(c1cc(O)c(O)c(O)c1)n1nnc2ccccc21 | 334 nM | 392 nM | 332 nM | 
10 | COc1ccc(C(=O)n2nnc3ccccc32)cc1 | 500 nM | 501 nM | 662 nM | 
11 | O=C(On1nnc2ccccc21)c1cc(O)c(O)c(O)c1 | 17 nM | 18 nM | 41 nM | > 100000 nM
12 | COc1cc(OC)cc(C(=O)On2nnc3ccccc32)c1 | 30 nM | 37 nM | 42 nM | 61100 nM
13 | COc1cc(C(=O)On2nnc3ccccc32)cc(OC)c1OC | 1.5 nM | 1.2 nM | 2.4 nM | 9400 nM
14 | COc1ccc2nnn(OC(=O)c3ccc(O)cc3)c2c1 | 184 nM | 149 nM | 216 nM | 
15 | COc1ccc2nnn(OC(=O)c3cc(O)cc(O)c3)c2c1 | 93 nM | 153 nM | 195 nM | 
16 | COc1ccc2nnn(OC(=O)c3cc(O)c(O)c(O)c3)c2c1 | 36 nM | 81 nM | 117 nM | 
17 | COc1ccc(C(=O)On2nnc3ccc(OC)cc32)cc1 | 93 nM | 97 nM | 95 nM | 
18 | COc1cc(OC)cc(C(=O)On2nnc3ccc(OC)cc32)c1 | 36 nM | 35 nM | 80 nM | 87500 nM
19 | COc1ccc2nnn(OC(=O)c3cc(OC)c(OC)c(OC)c3)c2c1 | 8 nM | 11 nM | 23 nM | 58100 nM
20 | COc1cc(OC)cc(C(=O)n2nnc3ccccc32)c1 | 419 nM | 434 nM | 491 nM | 
21 | COc1cc(C(=O)n2nnc3ccccc32)cc(OC)c1OC | 275 nM | 291 nM | 480 nM | 
22 | COc1cccc2c1C(=O)c1c(O)c3c(c(O)c1C2=O)C[C@@](O)(C(=O)CO)C[C@@H]3O[C@H]1C[C@H](N)[C@H](O)[C@H](C)O1 [DOXORUBICIN] |  | 0.23 nM | 0.38 nM | 
